# According to paper PMC9302452 (ACS Bio & Med Chem Au, 2022):
# Legend:
# [1] = Pharmacokinetics in SD rats; assay type: in vivo, rat
# Method in brief: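 Male Sprague–Dawley rats were dosed with test compound i.v. at 2.0 mg/kg or by oral gavage at 10 mg/kg. The formulation was 5% DMSO/95% hydroxypropyl-β-cyclodextrin (20% w/v) at 1 mg/mL. Orbital-sinus blood was drawn into heparin at 5, 15 and 30 min and at 1, 2, 4, 6, 8 and 24 h. Plasma was stored at −80 °C and quantified by LC/MS, and PK parameters were calculated.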
# [2] = Tissue distribution after oral administration; assay type: in vivo; conditions: male, SD, rat, 30 mg/kg
# Method in brief: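 Male SD animals received a single oral gavage of test compound at 30 mg/kg in 0.5% CMC-Na. Blood and tissues were collected at 0.25, 0.5, 2 and 4 h, with 3 animals per time point. Heparinised blood was centrifuged and plasma stored at −80 °C. Plasma and tissue concentrations were measured by LC/MS and expressed as tissue-to-plasma ratios.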
# HFD-induced obese mice = experiment: HFD-induced obese C57 mice, daily oral treatment for 4 weeks; assay type: in vivo, mouse
# Method in brief: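 C57 mice were made obese on HFD for 8 weeks; low-fat-diet mice served as controls. They were then gavaged daily for 4 weeks with test compound (10 or 30 mg/kg) or PBS vehicle diluted in 0.5% CMC-Na. Body weight and fasting glucose were tracked during dosing. Mice were fasted overnight and killed, and livers were taken for kit-based CS activity, mtDNA and SYBR qPCR (Gapdh reference); n = 5.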
# ERβ = experiment: Expression of other nuclear hormone receptors: ERβ; assay type: cell-based; conditions: Figure S3
# [3] = tested on: ERRα target genes in HepG2-IR cells; experiment: Expression of ERRα and target genes in HepG2-IR cells; assay type: cell-based
# HepG2-IR cells [4] = experiment: Glucose uptake assay in HepG2-IR cells; assay type: cell-based
# Method in brief: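 HepG2-IR cells were starved 2 h in serum-free medium, then washed in glucose-free KRPH buffer (HEPES, pH 7.4, 0.2% fatty-acid-free BSA). They were incubated 30 min in KRPH with 5.0 μM test compound, 5 mM D-glucose and 2-deoxy-D-[3H]glucose. After ice-cold PBS washes, cells were lysed in 0.5 M NaOH/0.1% SDS and neutralised with HCl. Uptake was read by liquid scintillation counting.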
# HepG2-IR cells [5] = experiment: Fatty acid oxidation assay in HepG2-IR cells; assay type: cell-based
# Method in brief: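 Insulin-resistant HepG2 (HepG2-IR) cells were treated with test compound or vehicle for 24 h. They were then incubated 1.5 h at 37 °C with 0.2 mM L-carnitine and 200 μM [14C(U)]palmitate (0.1 μCi/mL), compound still present. Released CO2 was trapped on methylbenzylamine/methanol-soaked paper after acidifying with 6 M HCl. Acid-soluble products in the supernatant were also counted by scintillation. Values were normalised to protein (BCA) from parallel wells.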
# ERRα-LBD = biological target: T1, ERRα-LBD (Homo sapiens, UniProt P11474); experiment: AlphaScreen assay, interaction of ERRα-LBD with PGC1α peptide; assay type: binding
# T1 sequence (P11474 193-421 limits assumed): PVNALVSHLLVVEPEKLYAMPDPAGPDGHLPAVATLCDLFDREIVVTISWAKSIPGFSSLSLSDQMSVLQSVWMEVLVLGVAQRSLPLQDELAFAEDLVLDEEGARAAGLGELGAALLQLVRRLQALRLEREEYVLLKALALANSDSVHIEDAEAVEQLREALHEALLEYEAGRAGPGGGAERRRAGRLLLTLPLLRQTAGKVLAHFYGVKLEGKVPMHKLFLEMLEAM
# Method in brief: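 AlphaScreen used a hexahistidine detection kit with 200 nM His-tagged ERRα-LBD and 50 nM biotinylated PGC1α cofactor peptide, plus donor and acceptor beads. Buffer was 50 mM MOPS, 50 mM NaF, 0.05 mM CHAPS and 0.1 mg/mL BSA at pH 7.4. Test compound was added as a serial dilution series, and EC50 was derived from enhancement of the LBD–peptide interaction.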
# [6] = tested on: glucose/insulin-induced HepG2-IR cells; experiment: Oil red O lipid accumulation, glucose/insulin-induced HepG2-IR cells; assay type: cell-based; conditions: high glucose/high insulin HepG2-IR, 10.0 μM, 48 h
# Method in brief: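 HepG2 steatosis models were induced two ways. Line 3 used DMEM with 10% FBS and 1% BSA plus palmitic (0.33 mM) and oleic (0.66 mM) acid, final 1.0 mM, for 24 h. Line 4 used high glucose and insulin. Cells received DMSO or 10.0 μM test compound for 48 h; Erra overexpression and shRNA knockdown served as controls. Cells were formaldehyde-fixed, stained with 0.5% oil red O in isopropanol for 30 min with hematoxylin counterstain, and lipid was quantified.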
# ERRβ = experiment: Real-time PCR, transcriptional level of ERRβ; assay type: cell-based; conditions: 5.0 μM, 24 h incubation
# Method in brief: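 mRNA was quantified by real-time PCR with SYBR Premix Ex Taq under optimised conditions. Gene expression was normalised to Gapdh as the reference gene.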
# Errα-LKO mice = Errα-LKO mice on HFD treated with compound; assay type: in vivo, mouse; conditions: 30 mg/kg body weight
# Method in brief: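 Liver-specific Errα knockout mice came from crossing Errα-floxed with albumin-Cre mice. They were fed HFD for 8 weeks, then gavaged daily for 4 weeks with test compound (30 mg/kg) or PBS vehicle diluted in 0.5% CMC-Na. For IGTT, overnight-fasted mice received 1.0 g/kg glucose i.p. For ITT, 6 h-fasted mice received 0.5 U/kg human insulin i.p. Tail-vein glucose was read by glucometer. Liver glucose uptake was also measured; n = 5.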
# [7] = male, Sprague-Dawley, rat, plasma, po, 10 mg/kg
# [8] = abdominal adipose tissue/plasma
# [9] = 10 and 30 mg/kg/day oral, 4 weeks
smiles,measurement,setting,value
"COc1ccc2c(=O)n(C)c(-c3ccccc3)nc2c1 [Compound 7, 7-methoxy-3-methyl-2-phenyl quinazolin-4(3H)-one]",Maximum plasma concentration,"[1]; SD rat, PO 10 mg/kg",2.0 ± 0.45 µM
same,F (oral bioavailability),"[1]; SD rat, PO 10 mg/kg vs IV 2 mg/kg, printed on the IV line of Table S1",9.0%
same,Cmax,[1]; [7],531 ± 120 ng/mL
same,Tmax,[1]; [7],15 min
same,AUC(0-inf),"[1]; male, Sprague-Dawley, rat, plasma, po, 10 mg/kg, AUC(0-∞), SD rat, PO 10 mg/kg",383 ± 110 ng·h/mL
same,Kp at 0.25 h,[2]; [8],7.4
same,Kp at 0.5 h,[2]; [8],30.1
same,Kp at 2 h,[2]; [8],22.8
same,Kp at 4 h,[2]; [8],235
same,Kp at 0.25 h,[2]; liver/plasma,58.9
same,Kp at 0.5 h,[2]; liver/plasma,39.8
same,Kp at 2 h,[2]; liver/plasma,28.6
same,Kp at 4 h,[2]; liver/plasma,47.4
same,Body weight,HFD-induced obese mice; [9],did not obviously affect body weight
same,Glucose tolerance (IGTT),HFD-induced obese mice; [9],improved glucose tolerance
same,Insulin resistance (ITT),HFD-induced obese mice; [9],improved glucose tolerance and insulin resistance
same,Fasting glucose levels,"HFD-induced obese mice; 10 and 30 mg/kg/day oral, 4 weeks, vs vehicle",decreased fasting glucose levels
same,Plasma FFA,HFD-induced obese mice; HFD-elevated level,attenuated
same,Plasma TC,HFD-induced obese mice; HFD-elevated level,attenuated
same,Plasma TG,HFD-induced obese mice; HFD-elevated level,attenuated
same,Plasma insulin,HFD-induced obese mice; HFD-elevated level,attenuated
same,"Transcription of Errα and target genes (Pdk4, Atp5β, Pgc1α) in mouse liver",HFD-induced obese mice; both 10 and 30 mg/kg,significantly elevated transcription
same,Expression of FFA oxidation genes Mcad and Cpt1a in liver,HFD-induced obese mice; compound-treated group,obviously enhanced
same,Food intake,HFD-induced obese mice; compound-treated vs PBS-fed mice,similar
same,Serum ALT level,HFD-induced obese mice; daily oral,dampened
same,Serum AST level,HFD-induced obese mice; daily oral,dampened
same,Hepatic steatosis (Oil red O and HE staining),"HFD-induced obese mice; daily oral, both 10 and 30 mg/kg",potently mitigated hepatic steatosis
same,CS activity,HFD-induced obese mice; liver,higher CS activity
same,Copy number of mitochondrial DNA,HFD-induced obese mice; liver,elevated
same,Fatty acid oxidation,HFD-induced obese mice; liver tissue,higher
same,"Protein levels of AOX1, Cytochrome C, SDH, CPT1A","HFD-induced obese mice; liver, western blot",elevated
same,Oxygen consumption,HFD-induced obese mice; metabolic cage,elevated oxygen consumption
same,"Protein levels of ERRα, PDK4, MCAD, ATP5β in liver",HFD-induced obese mice; western blot,significantly increased protein levels
same,Akt signaling pathways in the liver (p-Akt/total Akt),HFD-induced obese mice; western blot of liver tissue,significantly sensitized Akt signaling pathways
same,Expression of ERβ,ERβ,not obviously affected
same,Expression of ERRα target genes including Errα,[3],increased by the molecule in a dose-dependent manner
same,Glucose uptake,HepG2-IR cells [4],significantly enhanced
same,Fatty acid oxidation,HepG2-IR cells [5],significantly enhanced
same,EC50,ERRα-LBD,86 nM
same,Lipid accumulation (oil red O),[6],significantly alleviated lipid accumulation
same,Effect on transcriptional level of ERRβ,ERRβ,did not display an obvious effect
same,Effects on systemic and liver insulin resistance in Errα-LKO mice,Errα-LKO mice,almost completely abolished
